Consider 2 compounds from publication PMC6044759 (ACS Omega, 2018).

One data set relates to MCF-7 cells. The data set is described as follows: Live and dead assay by flow cytometry. In kind it is cell-based, human. Conditions: 15 nM, positive control, PI staining. The method, boiled down:
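MCF-7 cells (0.8 × 10^6) were exposed to vehicle, 3 or 6 μM test compound, or 15 nM vinblastine (positive control) for 48 h. Cells were stained with propidium iodide and live and dead percentages were counted by flow cytometry. Values are mean ± SD of three experiments.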
For orientation: A flow cytometer gives signals particle by particle.

The conditions of data set [1]: cited from earlier work.

Where a name gives a salt, the structure may show the parent alone.

`CC[C@]1(O)C[C@@H]2CN(CCc3c([nH]c4ccccc34)[C@@](C(=O)OC)(c3cc4c(cc3OC)N(C)[C@H]3[C@@](O)(C(=O)OC)[C@H](OC(C)=O)[C@]5(CC)C=CCN6CC[C@]43[C@@H]65)C2)C1` [Vinblastine, Vinblastine sulfate]: in the data set with MCF-7 cells, the dead % was determined as 83 ± 6% and the live % is on record as 18 ± 6%. Turning to `COc1ccc(/C=C\c2cc(OC)c(OC)c(OC)c2)cc1O` [CA-4, combretastatin A-4], the Solubility in water entry in data set [1] is “poorly soluble in water”.
